Data set [1] can be described thus: Alkylating activity (0.1 mM) was determined at pH 7.4; expressed as OD (540n m)/mM of drug). It is filed as ADME. To be noted: pH 7.4, 100 µM. The essentials: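 Alkylation read as OD at 540 nm per mM of drug. Drug at 0.1 mM was pre-incubated with NBP in TRIS buffer pH 7.4 for 2 h at 37 °C, then triethylamine/acetone was added.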
The subject of data set [2] is K562. Description: Cytotoxic effect in K562 cells. To be noted: Homo sapiens.
The target of data set [3] is Tyrosine-protein kinase ABL (Homo sapiens, UniProt P00519+P42684). Description: Inhibition of Abl tyrosine kinase. It is filed as protein assay.

Molecules are shown by their SMILES.

As a reminder, the IC50 is the midpoint of a concentration-inhibition curve.

Take `Cc1ccc(NC(=O)c2ccc(/N=N/N(C)C)cc2)cc1Nc1nccc(-c2cccnc2)n1`: the Alkylating activity in data set [1] is recorded as 0.0002. Moreover, the figures for the half-inhibitory concentration (IC50) in data set [2] and in data set [3] were 2.16 µM and 0.1946 µM, respectively.
As to `Nc1ccc(C(=O)Nc2cccc(Nc3nccc(-c4cccnc4)n3)c2)cc1`, the IC50 turned out to be 9.88 µM in data set [2] and 4.89 µM in data set [3].
The matching figures for `COCC/N=N/Nc1cccc(Nc2nccc(-c3cccnc3)n2)c1`: 5.39 µM and 8.6 µM.
The matching figures for `c1cc(N/N=N/CCN2CCOCC2)cc(Nc2nccc(-c3cccnc3)n2)c1`: 10.1 µM and 10 µM.
Take `Cc1ccc(NC(=O)c2ccc(N=NN(C)CO)cc2)cc1Nc1nccc(-c2cccnc2)n1`: the Alkylating activity in data set [1] is recorded as 0.0015.
`Cc1ccc(NC(=O)c2ccc(N)cc2)cc1Nc1nccc(-c2cccnc2)n1` registered an Alkylating activity in data set [1] of 0.0002. The IC50 in data set [2] is 68 µM; in data set [3], more than 10 µM.
Turning to `Nc1cccc(Nc2nccc(-c3cccnc3)n2)c1`, the half-maximal inhibitory concentration (IC50) was 21.7 µM in data set [2] and more than 10 µM in data set [3].
`COCCN=NNc1ccc(C(=O)Nc2cccc(Nc3nccc(-c4cccnc4)n3)c2)cc1` showed an Alkylating activity in data set [1] of 0.0002. For the same compound, the IC50 is 16.2 µM in data set [2] and 0.903 µM in data set [3].
The matching figures for `Cc1ccc(NC(=O)c2ccc(/N=N/N(C)CCCl)cc2)cc1Nc1nccc(-c2cccnc2)n1`: 0.00014, 17.4 µM and 0.8496 µM.
As to `Cn1nnc2c(C(N)=O)ncn2c1=O` [TEMOZOLOMIDE], the Alkylating activity in data set [1] turned out to be 0.0013. Further, the values for the IC50 in data set [2] and in data set [3] were 156 µM and more than 100 µM, respectively.
In data set [2], `Cc1ccc(NC(=O)c2ccc(CN3CCN(C)CC3)cc2)cc1Nc1nccc(-c2cccnc2)n1` [IMATINIB] registered an IC50 of 0.11 µM.

For the origin of these results see ChEMBL document CHEMBL1144977, “Synthesis of pyrimidinopyridine-triazene conjugates targeted to abl tyrosine kinase” (Bioorg Med Chem Lett, 2003).
